{"source": "paper PMC9233738", "about": "(Bioorganic & medicinal chemistry, 2022)", "key": {"[1]": {"assay": "Aqueous solubility at pH 2.0, in-house HPLC assay", "type": "physicochemical"}, "[2]": {"assay": "Aqueous solubility, Biomek FX with pION μSOL evolution software", "type": "physicochemical", "settings": "for solubility: pH 6.5"}, "[3]": {"tested_on": "chloroquine-resistant Dd2 strain", "assay": "Antiplasmodial activity against chloroquine-resistant Dd2 strain", "type": "cell-based, Plasmodium falciparum", "settings": "for antimalarial activity / potency (in words): qualitative statement"}, "[4]": {"tested_on": "HepG2 human hepatoma cells", "assay": "Cytotoxicity, HepG2 cells, MTS cell proliferation assay", "type": "cell-based", "settings": "for EC50: read-out: HepG2 EC50; for Selectivity: SI = EC50(HepG2)/EC50(Dd2)", "summary_of_the_method": "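HepG2 human hepatoma cells were seeded at 2,500 cells/well and pre-incubated for 24 h. Serial dilutions of test compound (0–40 μM range) were then added, followed by a further 48 h incubation.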"}}, "note": "“Also recorded” adds a separate entry of the source. Where two headings read alike, the source gives them in different places.", "data": [{"compound": "OC(CN1CCC2(CCc3ccc4ccccc4c3O2)CC1)c1ccc(F)c(F)c1", "note": "(stereo not shown) [Compound 5i, 1-(3,4-Difluorophenyl)-2-(3,4-dihydrospiro[benzo[h]chromene-2,4’-piperidin]-1’-yl)ethanol]", "values": [{"measurement": "solubility", "setting": "[1]; aqueous solution, pH 2", "result": "40 to 80", "unit": "µM"}]}, {"compound": "OC1CC2(CCN(CCC3CCCCC3)CC2)Oc2c1ccc1ccccc21", "note": "(stereo not shown) [Compound 3e, 1’-(2-Cyclohexylethyl)-3,4-dihydrospiro[benzo[h]chromene-2,4’-piperidin]-4-ol]", "values": [{"measurement": "solubility", "setting": "[2]; aqueous solution", "result": "20 to 40", "unit": "µM"}, {"measurement": "EC50", "setting": "[3]; Plasmodium falciparum, DD2, read-out: Dd2 EC50, chloroquine-resistant Dd2 strain", "result": 320, "unit": "nM"}, {"measurement": "solubility", "setting": "[1]; aqueous solution, pH 2", "result": "40 to 80", "unit": "µM"}]}, {"compound": "O=C(CN1CCC2(CC1)CC(O)c1ccc3ccccc3c1O2)c1ccc(F)c(F)c1", "note": "(stereo not shown) [Compound 3g, 1-(3,4-Difluorophenyl)-2-(4-hydroxy-3,4-dihydrospiro[benzo[h]chromene-2,4’-piperidin]-1’yl)ethanone]", "values": [{"measurement": "solubility", "setting": "[2]; aqueous solution", "result": "20 to 40", "unit": "µM"}, {"measurement": "solubility", "setting": "[1]; aqueous solution, pH 2", "result": "20 to 40", "unit": "µM"}]}, {"compound": "O[C@@H](CN1CCC2(CC1)C[C@H](O)c1ccc3ccccc3c1O2)c1ccc(F)c(F)c1", "note": "[Compound 3mc, (S)-1’-((R)-2-(3,4-Difluorophenyl)-2-hydroxyethyl)-3,4-dihydrospiro[benzo[h]chromene-2,4’-piperidin]-4-ol]", "values": [{"measurement": "EC50", "setting": "[4]; Homo sapiens, HepG2, 48 h", "result": "> 20", "unit": "µM"}, {"measurement": "Selectivity", "setting": "[4]", "result": ">15"}]}, {"compound": "O=C1CC2(CCN(CCC3CCCCC3)CC2)Oc2c1ccc1ccccc21", "note": "[Compound 2e, 1’-(2-Cyclohexylethyl)spiro[benzo[h]chromene-2,4’-piperidin]-4(3H)-one]", "values": [{"measurement": "solubility", "setting": "[2]; aqueous solution", "result": "10 to 20", "unit": "µM"}, {"measurement": "solubility", "setting": "[1]; aqueous solution, pH 2", "result": "20 to 40", "unit": "µM"}, {"measurement": "Selectivity", "setting": "[4]", "result": "> 30"}]}, {"compound": "c1ccc2c3c(ccc2c1)CCC1(CCNCC1)O3", "note": "[Compound 5a, 3,4-Dihydrospiro[benzo[h]chromene-2,4’-piperidine]]", "values": [{"measurement": "solubility", "setting": "[2]; aqueous solution", "result": "20 to 40", "unit": "µM"}, {"measurement": "solubility", "setting": "[1]; aqueous solution, pH 2", "result": "40 to 80", "unit": "µM"}]}, {"compound": "OC1CC2(CCN(CCCc3ccccc3)CC2)Oc2c1ccc1ccccc21", "note": "(stereo not shown) [Compound 3f, 1’-(3-Phenylpropyl)-3,4-dihydrospiro[benzo[h]chromene-2,4’-piperidin]-4-ol]", "values": [{"measurement": "solubility", "setting": "[2]; aqueous medium", "result": "≥ 80", "unit": "µM"}, {"measurement": "solubility", "setting": "[1]; aqueous medium at pH 2.0, pH 2", "result": "≥ 80", "unit": "µM"}]}, {"compound": "O[C@H](CN1CCC2(CC1)C[C@@H](O)c1ccc3ccccc3c1O2)c1ccc(F)c(F)c1", "note": "[Compound 3mb]", "values": [{"measurement": "Selectivity", "setting": "[4]", "result": "<7"}]}, {"compound": "O=C1CC2(CCN(CCCc3ccccc3)CC2)Oc2c1ccc1ccccc21", "note": "[Compound 2f, 1’-(3-Phenylpropyl)spiro[benzo[h]chromene-2,4’-piperidin]-4(3H)-one]", "values": [{"measurement": "solubility", "setting": "[2]; aqueous medium", "result": "20 to 40", "unit": "µM"}, {"measurement": "solubility", "setting": "[1]; aqueous medium at pH 2.0, pH 2", "result": "40 to 80", "unit": "µM"}]}, {"compound": "c1ccc2c3c(ccc2c1)CCC1(CCN(CCC2CCCCC2)CC1)O3", "note": "[Compound 5e, 1’-(2-Cyclohexylethyl)-3,4-dihydrospiro[benzo[h]chromene-2,4’-piperidine]]", "values": [{"measurement": "solubility", "setting": "[1]; aqueous solution, pH 2", "result": "40 to 80", "unit": "µM"}]}, {"compound": "O=C1CC2(CCN(Cc3ccccc3)CC2)Oc2c1ccc1ccccc21", "note": "[Compound 2c, 1’-Benzylspiro[benzo[h]chromene-2,4’-piperidin]-4(3H)-one]", "values": [{"measurement": "solubility", "setting": "[2]; aqueous medium", "result": "40 to 80", "unit": "µM"}, {"measurement": "solubility", "setting": "[1]; aqueous medium at pH 2.0, pH 2", "result": "≥ 80", "unit": "µM"}]}, {"compound": "Fc1ccc(CCN2CCC3(CCc4ccc5ccccc5c4O3)CC2)cc1F", "note": "[Compound 5h, 1’-(3,4-Difluorophenethyl)-3,4-dihydrospiro[benzo[h]chromene-2,4’-piperidine]]", "values": [{"measurement": "solubility", "setting": "[1]; aqueous solution, pH 2", "result": "20 to 40", "unit": "µM"}]}, {"compound": "O=C1CC2(CCN(C(=O)Cc3ccc(F)c(F)c3)CC2)Oc2c1ccc1ccccc21", "note": "[Compound 2l, 1’-(2-(3,4-Difluorophenyl)acetyl)spiro[benzo[h]chromene-2,4’-piperidin]-4(3H)-one]", "values": [{"measurement": "antimalarial activity / potency (in words)", "setting": "[3]", "result": "completely lost"}]}, {"compound": "OC1CC2(CCNCC2)Oc2c1ccc1ccccc21", "note": "(stereo not shown) [Compound 3a, 3,4-Dihydrospiro[benzo[h]chromene-2,4’-piperidin]-4-ol]", "values": [{"measurement": "solubility", "setting": "[1]; aqueous solution, pH 2", "result": "40 to 80", "unit": "µM"}, {"measurement": "Selectivity", "setting": "[4]", "result": ">54.5"}]}, {"compound": "1-(3,4-Difluorophenyl)-2-(1,4-dihydro-2H-spiro[phenanthrene-3,4’-piperidin]-1’-yl)ethan-1-one [Compound 5g]", "values": [{"measurement": "Solubility pH 6.5", "setting": "[2]; pH 6.5, Table 6", "result": "^*** (For 20 μM < solubility ≤ 40 μM)"}, {"measurement": "EC50", "setting": "[3]; read-out: Dd2 EC50, chloroquine-resistant Dd2 strain", "result": "> 2500", "unit": "nM"}, {"measurement": "EC50", "setting": "[4]; HepG2 cells, 48 h incubation, MTS, n = 3", "result": "> 20", "unit": "µM"}]}, {"compound": "O=C(CN1CCC2(CC1)CC(=O)c1ccc3ccccc3c1O2)c1ccc(F)c(F)c1", "note": "[Compound 2g, 1’-(2-(3,4-Difluorophenyl)-2-oxoethyl)spiro[benzo[h]chromene-2,4’-piperidin]-4(3H)-one]", "values": [{"measurement": "solubility", "setting": "[2]; aqueous solution", "result": "40 to 80", "unit": "µM"}, {"measurement": "solubility", "setting": "[1]; aqueous solution, pH 2", "result": "40 to 80", "unit": "µM"}]}, {"compound": "O=C(Cc1ccc(F)c(F)c1)N1CCC2(CCc3ccc4ccccc4c3O2)CC1", "note": "[Compound 5j, 2-(3,4-Difluorophenyl)-1-(3,4-dihydrospiro[benzo[h]chromene-2,4’-piperidin]-1’ yl)ethanone]", "values": [{"measurement": "antimalarial activity / potency (in words)", "setting": "[3]", "result": "completely lost"}]}, {"compound": "CCN1CCC2(CC1)CC(O)c1ccc3ccccc3c1O2", "note": "(stereo not shown) [Compound 3b, 1’-Ethyl-3,4-dihydrospiro[benzo[h]chromene-2,4’-piperidin]-4-ol]", "values": [{"measurement": "solubility", "setting": "[2]; aqueous solution", "result": "20 to 40", "unit": "µM"}, {"measurement": "solubility", "setting": "[1]; aqueous solution, pH 2", "result": "20 to 40", "unit": "µM"}]}, {"compound": "OC1CC2(CCN(CCc3ccccc3)CC2)Oc2c1ccc1ccccc21", "note": "(stereo not shown) [Compound 3d, 1’-Phenethyl-3,4-dihydrospiro[benzo[h]chromene-2,4’-piperidin]-4-ol]", "values": [{"measurement": "solubility", "setting": "[2]; aqueous medium", "result": "40 to 80", "unit": "µM"}, {"measurement": "solubility", "setting": "[1]; aqueous medium at pH 2.0, pH 2", "result": "40 to 80", "unit": "µM"}]}, {"compound": "O=C1CC2(CCN(CCc3ccc(F)c(F)c3)CC2)Oc2c1ccc1ccccc21", "note": "[Compound 2h, 1’-(3,4-Difluorophenethyl)spiro[benzo[h]chromene-2,4’-piperidin]-4(3H)-one]", "values": [{"measurement": "solubility", "setting": "[2]; aqueous solution", "result": "10 to 20", "unit": "µM"}]}, {"compound": "OC(CN1CCC2(CC1)CC(O)c1ccc3ccccc3c1O2)c1ccc(F)c(F)c1", "note": "(stereo not shown) [Compound 1]", "values": [{"measurement": "EC50", "setting": "[4]; Homo sapiens, HepG2, 48 h", "result": "> 20", "unit": "µM"}, {"measurement": "Selectivity", "setting": "[4]", "result": ">53.3"}]}, {"compound": "c1ccc(CN2CCC3(CCc4ccc5ccccc5c4O3)CC2)cc1", "note": "[Compound 5c, 1’-Benzyl-3,4-dihydrospiro[benzo[h]chromene-2,4’-piperidine]]", "values": [{"measurement": "solubility", "setting": "[1]; aqueous medium at pH 2.0, pH 2", "result": "20 to 40", "unit": "µM"}]}, {"compound": "OC1CC2(CCN(Cc3ccccc3)CC2)Oc2c1ccc1ccccc21", "note": "(stereo not shown) [Compound 3c, 1’-Benzyl-3,4-dihydrospiro[benzo[h]chromene-2,4’-piperidin]-4-ol]", "values": [{"measurement": "solubility", "setting": "[2]; aqueous medium", "result": "40 to 80", "unit": "µM"}, {"measurement": "solubility", "setting": "[1]; aqueous medium at pH 2.0, pH 2", "result": "40 to 80", "unit": "µM"}]}, {"compound": "O=C1C[C@@]2(CCCN(CCc3ccc(F)c(F)c3)C2)Oc2c1ccc1ccccc21", "note": "[Compound 10c, (R)-1’-(3,4-Difluorophenethyl)spiro[benzo[h]chromene-2,3’-piperidin]-4(3H)-one]", "values": [{"measurement": "Selectivity", "setting": "[4]", "result": "> 30"}]}, {"compound": "CCN1CCC[C@@]2(CC(O)c3ccc4ccccc4c3O2)C1", "note": "(stereo partly drawn) [Compound 11a, (2R)-1’-Ethyl-3,4-dihydrospiro[benzo[h]chromene-2,3’-piperidin]-4-ol]", "values": [{"measurement": "EC50", "setting": "[4]; Homo sapiens, HepG2, 48 h", "result": "> 20", "unit": "µM"}, {"measurement": "Selectivity", "setting": "[4]", "result": ">28.8"}]}, {"compound": "O=C1CC2(CCN(CCc3ccccc3)CC2)Oc2c1ccc1ccccc21", "note": "[Compound 2d, 1’-Phenethylspiro[benzo[h]chromene-2,4’-piperidin]-4(3H)-one]", "values": [{"measurement": "solubility", "setting": "[2]; aqueous medium", "result": "40 to 80", "unit": "µM"}, {"measurement": "solubility", "setting": "[1]; aqueous medium at pH 2.0, pH 2", "result": "≥ 80", "unit": "µM"}]}, {"compound": "O=C(Cc1ccc(F)c(F)c1)N1CCC2(CC1)CC(O)c1ccc3ccccc3c1O2", "note": "(stereo not shown) [Compound 3l, 2-(3,4-Difluorophenyl)-1-(4-hydroxy-3,4-dihydrospiro[benzo[h]chromene-2,4’-piperidin]-1’yl)ethanone]", "values": [{"measurement": "antimalarial activity / potency (in words)", "setting": "[3]", "result": "lacked antimalarial activity; also recorded: completely lost"}]}, {"compound": "O[C@H](CN1CCC2(CC1)C[C@H](O)c1ccc3ccccc3c1O2)c1ccc(F)c(F)c1", "note": "[Compound 3md, (S)-1’-((S)-2-(3,4-Difluorophenyl)-2-hydroxyethyl)-3,4-dihydrospiro[benzo[h]chromene-2,4’-piperidin]-4-ol]", "values": [{"measurement": "EC50", "setting": "[4]; Homo sapiens, HepG2, 48 h", "result": "> 20", "unit": "µM"}, {"measurement": "Selectivity", "setting": "[4]", "result": "> 11"}]}]}
